Data on three molecules can be found in ChEMBL document CHEMBL1122018, “Synthesis and orexigenic activity of some 1-methyl-4-piperidylidene-Substituted pyrrolo[2,1-g][3] benzazepine and dibenzocycloheptene derivatives” (1982).

Common to all, as to type: functional
The subject of assay [1] is Felis catus. Description: Average food consumed at the dose of 0.063 mg/kg (po) using 10 cats per dose level at 180 min (control day/ test day); 50/190.
For assay [2], the system named is Felis catus. Nature of the assay: Average food consumed at the dose of 0.25 mg/kg (po) using 10 cats per dose level at 30 min (control day/ test day); 38/175. In outline:
(§1)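 Cats given test compound suspended in 1% methylcellulose, or 1% methylcellulose placebo, by gavage 30 min before a preweighed test meal. Food was offered in surplus for 3 h, and intake was found by reweighing at 30, 60 and 180 min. Ten cats per dose, each dosed no more than once weekly. Test-day intake was compared with the preceding control day by two-tailed paired t test (p < 0.05); values are mean ± SD.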

For assay [3], the system named is Felis catus. Description: Average food consumed at the dose of 0.50 mg/kg (po) using 10 cats per dose level at 60 min (control day/ test day); 35/219. Particulars: dose 0.5 mg/kg. In outline: as §1
Assay [4] has as its system Felis catus. Description: Average food consumed at the dose of 0.016 mg/kg (po) using 10 cats per dose level at 30 min (control day/ test day); 21/142.
Assay [5] relates to Felis catus. Nature of the assay: Average food consumed at the dose of 0.063 mg/kg (po) using 10 cats per dose level at 30 min (control day/ test day); 13/120.
For assay [6], the system named is Felis catus. Description: Average food consumed at the dose of 0.016 mg/kg (po) using 10 cats per dose level at 180 min (control day/ test day); 45/215.
The test system of assay [7] is Felis catus. Nature of the assay: Average food consumed at the dose of 0.063 mg/kg (po) using 10 cats per dose level at 60 min (control day/ test day); 22/144.
The subject of assay [8] is Felis catus. Nature of the assay: Average food consumed at the dose of 0.016 mg/kg (po) using 10 cats per dose level at 60 min (control day/ test day); 31/168.
In assay [9] the test system is Felis catus. Description: Average food consumed at the dose of 0.25 mg/kg (po) using 10 cats per dose level at 60 min (control day/ test day); 39/212. In outline: as §1
The subject of assay [10] is Felis catus. Nature of the assay: Average food consumed at the dose of 0.25 mg/kg (po) using 10 cats per dose level at 180 min (control day/ test day); 50/239.
Assay [11] concerns Felis catus. Description: Average food consumed at the dose of 0.50 mg/kg (po) using 10 cats per dose level at 30 min (control day/ test day); 39/204. Particulars: dose 0.5 mg/kg. In outline: as §1
Assay [12] deals with Felis catus. Nature of the assay: Average food consumed at the dose of 0.50 mg/kg (po) using 10 cats per dose level at 180 min (control day/ test day); 32/234. Particulars: dose 0.5 mg/kg. The gist of the method:
as §1

In assay [13] the test system is Felis catus. Nature of the assay: Average food consumed at the dose of 0.50 mg/kg (po) using 10 cats per dose level at 180 min (control day/ test day); 43/193. The note with it: dose 0.5 mg/kg. The gist of the method:
as §1

Assay [14] concerns Felis catus. Nature of the assay: Average food consumed at the dose of 0.50 mg/kg (po) using 10 cats per dose level at 60 min (control day/ test day); 45/142. The note with it: dose 0.5 mg/kg. The gist of the method:
as §1

The subject of assay [15] is Felis catus. Description: Average food consumed at the dose of 0.50 mg/kg (po) using 10 cats per dose level at 30 min (control day/ test day); 33/109. Particulars: dose 0.5 mg/kg. The gist of the method: as §1
Assay [16] concerns Felis catus. Description: Average food consumed at the dose of 0.25 mg/kg (po) using 10 cats per dose level at 60 min (control day/ test day); 26/127. The gist of the method: as §1
The subject of assay [17] is Felis catus. Nature of the assay: Average food consumed at the dose of 0.031 mg/kg (po) using 10 cats per dose level at 30 min (control day/ test day); 20/75.
The subject of assay [18] is Felis catus. Description: Average food consumed at the dose of 0.063 mg/kg (po) using 10 cats per dose level at 180 min (control day/ test day); 26/204.
The test system of assay [19] is Felis catus. Nature of the assay: Average food consumed at the dose of 0.063 mg/kg (po) using 10 cats per dose level at 60 min (control day/ test day); 32/138.
Assay [20] has as its system Felis catus. Description: Average food consumed at the dose of 0.063 mg/kg (po) using 10 cats per dose level at 30 min (control day/ test day); 33/122.
Assay [21] relates to Felis catus. Nature of the assay: Average food consumed at the dose of 0.25 mg/kg (po) using 10 cats per dose level at 180 min (control day/ test day); 30/170.
Assay [22] relates to Felis catus. Nature of the assay: Average food consumed at the dose of 0.031 mg/kg (po) using 10 cats per dose level at 60 min (control day/ test day); 14/95.
In assay [23] the test system is Felis catus. Description: Average food consumed at the dose of 0.50 mg/kg (po) using 10 cats per dose level at 180 min (control day/ test day); 45/221. The note with it: dose 0.5 mg/kg. The gist of the method: as §1
Assay [24] has as its system Felis catus. Description: Average food consumed at the dose of 0.50 mg/kg (po) using 10 cats per dose level at 30 min (control day/ test day); 38/105. The note with it: dose 0.5 mg/kg. In outline: as §1
Assay [25] deals with Felis catus. Nature of the assay: Average food consumed at the dose of 0.016 mg/kg (po) using 10 cats per dose level at 60 min (control day/ test day); 30/137.
The subject of assay [26] is Felis catus. Description: Average food consumed at the dose of 0.016 mg/kg (po) using 10 cats per dose level at 30 min (control day/ test day); 25/104.
Assay [27] relates to Felis catus. Nature of the assay: Average food consumed at the dose of 0.25 mg/kg (po) using 10 cats per dose level at 30 min (control day/ test day); 20/89.
For assay [28], the system named is Felis catus. Nature of the assay: Average food consumed at the dose of 0.016 mg/kg (po) using 10 cats per dose level at 180 min (control day/ test day); 39/190.
Assay [29] relates to Felis catus. Description: Average food consumed at the dose of 0.031 mg/kg (po) using 10 cats per dose level at 180 min (control day/ test day); 24/152.
Assay [30] deals with Felis catus. Nature of the assay: Average food consumed at the dose of 0.50 mg/kg (po) using 10 cats per dose level at 60 min (control day/ test day); 42/155. Particulars: dose 0.5 mg/kg. In outline:
as §1

Take `CN1CCC(=C2c3ccccc3CCn3cccc32)CC1.O=C(O)C(=O)O`: the Average consumed stood at 133 g in [1]; 91 g in assay [2]; 137 g in assay [3]; 77 g in assay [4]; 52 g in [5]; 159 g in assay [6]. Besides, the Average consumed in [7] was determined as 74 g; in assay [8], 106 g; in assay [9], 124 g; in assay [10] it was 175 g; in [11] it was 117 g; in assay [12], 166 g.

Consider `CN1CCC(=C2c3cc(C(=O)O)ccc3CCn3cccc32)CC1.Cl`, for which the Average consumed in assay [13] is 173 g; in assay [14] it was 125 g; in assay [15], 92 g.

Turning to `CN1CCC(=C2c3ccccc3CCc3ccc(C(=O)O)cc32)CC1.Cl`, the Average consumed in assay [16] is 102 g; in assay [17] it was 53 g; in assay [18] it was 174 g; in [19], 118 g; in [20], 88 g; in [21], 145 g. Further, the Average consumed was determined as 83 g in assay [22]; 134 g in assay [23]; 84 g in assay [24]; 139 g in assay [25]; 97 g in [26]; 68 g in assay [27]. Also, the Average consumed in assay [28] came to 180 g; in assay [29], 126 g; in assay [30], 102 g.
